{"data": "Assay results collected from several papers", "cell line": "A549", "read-out": "cell growth or viability", "note": "Protocols differ between the studies behind these lines. pIC50: −log10 of the molar value."}
{"Structure (SMILES)": "COc1cc(CNC(=O)C[C@H](C)CCC=C(C)C)ccc1OCc1cn(-c2ccc(Cl)cc2)nn1", "technique": "SRB", "time": "48 h", "pIC50": 4.98}
{"Structure (SMILES)": "O=C(/N=C1\\SCC(=O)N1C1CCCCC1)c1ccc2ccccc2c1", "time": "48 h", "pIC50": 4.72}
{"Structure (SMILES)": "C=CC(=O)Nc1cc(Nc2nc(N3CCc4sccc4C3)c3cccnc3n2)c(OC)cc1N(C)CCN(C)C", "technique": "MTT", "pIC50": 4.66}
{"Structure (SMILES)": "COc1cccc2c1C(=O)c1c(O)c3c(c(O)c1C2=O)C[C@@](O)(C(=O)CO)C[C@@H]3O[C@H]1C[C@H](N)[C@H](O)[C@H](C)O1", "technique": "MTT", "time": "24 h", "pIC50": "< 4.00"}
{"Structure (SMILES)": "COCCCOc1ccnc(COc2ccc(NC(=O)Nc3ccc(Cl)cc3)cc2)c1C", "technique": "MTT", "time": "72 h", "pIC50": 4.99}
{"Structure (SMILES)": "COc1c(C)c(OS(=O)(=O)c2ccc3ccccc3c2)c(C)c(OS(=O)(=O)c2ccc3ccccc3c2)c1C(=O)/C=C/c1ccccc1", "technique": "SRB", "time": "72 h", "pIC50": "< 4.30"}
{"Structure (SMILES)": "COc1c2c(cc3c1OCO3)[C@]13C=C[C@H](OC)C[C@H]1N(C2)C[C@H]3OC(=O)c1cccc(C)c1", "technique": "WST-1", "pIC50": "< 5.00"}
{"Structure (SMILES)": "Cc1c(NC(=O)c2ccc(C(C)(C)C)cc2)cccc1-c1cn(C)c(=O)c(Nc2ccc(C(=O)N3CCOCC3)cc2)n1", "pIC50": "< 5.00"}
{"Structure (SMILES)": "COc1ccccc1OCCN(C)CC(O)COc1cccc2[nH]c3ccccc3c12 (stereo not shown)", "technique": "CCK-8", "time": "72 h", "pIC50": 4.48}
{"Structure (SMILES)": "O=C(N/N=C/c1cccn1CCN1CCCC1)Nc1cc2c(Nc3ccc(F)c(Cl)c3)ncnc2cc1O[C@H]1CCOC1", "technique": "MTT", "time": "72 h", "pIC50": 5.62}
{"Structure (SMILES)": "COc1ccc(-c2nn(-c3ccc(S(C)(=O)=O)cc3)cc2/C=N/N=c2\\[nH]c(-c3ccc(Br)cc3)cs2)cc1", "technique": "MTT", "time": "48 h", "pIC50": 4.84}
{"Structure (SMILES)": "COc1ccccc1/C=C/CNCC(O)COc1cccc2[nH]ccc12 (stereo not shown)", "technique": "CCK-8", "time": "72 h", "pIC50": 4.57}
{"Structure (SMILES)": "COc1cc2ncnc(Nc3ccc(F)c(Cl)c3)c2cc1NC(=O)N/N=C/c1cccn1CCN1CCN(C)CC1", "technique": "MTT", "time": "72 h", "pIC50": 5.63}
{"Structure (SMILES)": "CN1C(=O)/C(=N\\NC(=O)c2cc3ccccc3[nH]2)c2cc(Br)ccc21", "pIC50": 5.83}
{"Structure (SMILES)": "O=C(Nc1nnnn1C1CCCCC1)c1ccc2ccccc2c1", "time": "48 h", "pIC50": 5.95}
{"Structure (SMILES)": "CCn1c(-c2nnc(NC(=O)c3cc4c([nH]c5ccccc54)c(-c4ccc(OC)cc4)n3)s2)cc2ccccc21", "technique": "MTT", "time": "72 h", "pIC50": 4.85}
{"Structure (SMILES)": "Cc1c(OCC(F)(F)F)ccnc1COc1ccc(NC(=O)Nc2cc(F)cc(F)c2)cc1", "technique": "MTT", "time": "72 h", "pIC50": 5.12}
{"Structure (SMILES)": "O=C([O-])c1ccc(-n2nc(-c3ccccc3O)nc2-c2ccccc2[O-])cc1.O=C([O-])c1ccc(-n2nc(-c3ccccc3O)nc2-c2ccccc2[O-])cc1.[Ti+4]", "technique": "MTT", "time": "72 h", "pIC50": 4.70}
{"Structure (SMILES)": "O=C(NNC(=O)c1ccc(Nc2nccc(-c3ccccn3)n2)cc1)NC1CCCC1", "technique": "MTT", "pIC50": "< 4.40"}
{"Structure (SMILES)": "COc1cc2ncnc(Nc3ccc(F)c(Cl)c3)c2cc1NC(=O)N/N=C/c1cccn1CCN(C)C", "technique": "MTT", "time": "72 h", "pIC50": 5.37}
{"Structure (SMILES)": "C=C(Cl)C(=O)Nc1cc(Nc2nc(N3CCc4sccc4C3)c3sccc3n2)c(OC)cc1N(C)CCN(C)C", "technique": "MTT", "pIC50": 5.82}
{"Structure (SMILES)": "CC1=C(O)C(=O)C=C2C1=CC=C1[C@@]2(C)CC[C@@]2(C)[C@@H]3C[C@](C)(C(=O)OCCCCCCO)CC[C@]3(C)CC[C@]12C", "technique": "MTT", "time": "48 h", "pIC50": "< 4.00"}
